In the RNAGym collection of RNA variant scans (doi:10.1126/science.aae0568):
Fewer inactive variants are shown than the library holds.

B1: tRNA (parent)
chain: GUUCCGUUGGCGUAAUGGUAACGCGUCUCCCUCCUAAGGAGAAGACUGCGGGUUCGAGUCCCGUACGGAACG

Variants of: B1
Assay: yeast fitness relative to wild type (ratio to wild type); higher = fitter; tRNA-Arg(CCU), competitive growth, 37 C, YPD
Procedure, shortened: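 A pool of Saccharomyces cerevisiae strains, each with a tRNA-Arg(CCU) gene variant at the native genomic locus, was competed in YPD at 37°C for 24 hours across six parallel replicates. The variants had been chemically synthesised at a 3% per-site mutation rate over 69 sites, and gene amplicons before and after competition were read by 100-nucleotide paired-end sequencing. Darwinian fitness relative to wild type rested on changes in genotype frequencies. Genotypes required ≥ 100 starting reads, and estimates < 0.5 were set to 0.5.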

Variant | yeast fitness
GUUCCGAUGGCGUAAUGGUAACGCGUCUCCCUCGUAAGGAGAAGACUGCGGGUUCGAGUCCCGUAUGGAACG [U7A C34G C66U] | ≤ 0.5
GUUCCGAUGGCAUAAUGGUAACGCGUCUCCCUCCUAAGGAGAAGACUGUGGGUUCGAGUCCGGUACGGAACG [U7A G12A C49U C62G] | ≤ 0.5
GUUCCGAUGGCGUAAUGGUAACGUGUCUCCCUCCUAAGGAGAAGACCGCGGGUUCGAGUCCCGUACGGAACG [U7A C24U U47C] | 0.566
GUUCCGAUGGCGUAAUGGUAACGCGUCUCCCUCCUAAGGAGAAGACUGCGGGUUAGAGUCCCGUCCGGAACG [U7A C55A A65C] | ≤ 0.5
GUUCCGAUGGCGUAAUGGUAACGCGUUUCCCUCCUAAGGAGAAGACUGCGGGUUCGUGUCCCGUCCGGAACG [U7A C27U A57U A65C] | ≤ 0.5
GUUCCGAUCGCGUAAUCGUAACGCGUCUCCCUCCUAAGGAGAAGACUACGGGUUCGAGUCCCAUACGGAACG [U7A G9C G17C G48A G63A] | 0.584
GUUCCGAUGACGUAAUGGUAACGCGUCUCCCUCCUAAGGACUAGAAUGCGGGUUCGAGUCCCGUACGGAACG [U7A G10A G41C A42U C46A] | ≤ 0.5
GUUCCGAUGGCGUAAUGGUAACGCGUCUACCUCCUAAGGAGAAGACUGCGGGUUCGAGUCCCGUCCGGAACG [U7A C29A A65C] | ≤ 0.5
GUUCCGAUCGCGUAAUCGUAACGCGUCUGCCUGCUAAGGACAAGACUGCGGGUUCGAGUCCCGUAUGGAACG [U7A G9C G17C C29G C33G G41C C66U] | ≤ 0.5
GUUCCGAUGACGUAAUGGUAACGCGUCUCCCUCCUAAGGAUAAGACUGUGGGUUCGAGUCCCGUACGGAACG [U7A G10A G41U C49U] | 0.615
GUUCCGAUGGCAUAAUGUUAACGCGUCUCCUUCCUAAGGAGAAGACUGGGGGUUCGAGUCCCGUACGGAACG [U7A G12A G18U C31U C49G] | ≤ 0.5
GUUCCGAUGGCGUAAUGGUAACGCGUCUCCCUCCUAAGGAGAAGAAUGCGGGUUCGAGUCCCGUACGUAACG [U7A C46A G68U] | ≤ 0.5
GUUCCGAUGGCGUAAUGGUAACGCGUUUUCCUCCUAAGGAGAAGACUGCGGGUUCGAAUCCCGUACGAAACG [U7A C27U C29U G58A G68A] | ≤ 0.5
GUUCCGAUGGCGUAAUGGUAACGCGUUUCCCUCCUAAGGAGAAGACUGCGGCUUCGAGUCCCGUACGCAACG [U7A C27U G52C G68C] | ≤ 0.5
GUUCCGAUGGCGUAAUGGUAACGCGUCUCCCUCCUAAGGAGAAGACUGCGGGUUCGAGUCCGGUACGGAACG [U7A C62G] | 0.63
GUUCCGAUGGCGUAAUGGUAACGCGUCUCCUUCCUAAGGAGAAGACUGCGGGUUCGAGUCCCGUACGGAACG [U7A C31U] | 0.683
GUUCCGAUGGCGUAAUGGUAACGCGUCUACCUCCUAAGGAGAAGACUGCCGGUCCGAGUCCCGUACGGAACG [U7A C29A G50C U54C] | ≤ 0.5
GUUCCGAUGGCGUAAUGGUAACGCGUCUACCUCCUAAGGAGAAGACCGCGGGUUCGAAUCGCGUACGGAUCG [U7A C29A U47C G58A C61G A70U] | 0.588
GUUCCGAUCGCAUAAUCGUAACGCGUCUCCCUCCUAAGGAGAAGACUACGGGUUCGAGUCCCGUACGGAACG [U7A G9C G12A G17C G48A] | ≤ 0.5

Variant | yeast fitness
GUUCCGAUGGCGUAAUGGUAACGCGUCUCCCUACUAAGGAGAAGACUGCAGGUUCGAGUCGCGUACGGAACG [U7A C33A G50A C61G] | ≤ 0.5
GUUCCGAUGCCGUAAUGGUAAUGCGUGUCCCUCCUAAGGAGAAGACUGCGGGUUCGAGUCAUGUUCGGCACG [U7A G10C C22U C27G C61A C62U A65U A69C] | ≤ 0.5
GUUCCGAUGGCGUAAUGGUAACGCGUCUCUCUUCUAAGGAGAAGAUUGCGGGUUCGAGUCCCGUACGGAACG [U7A C30U C33U C46U] | ≤ 0.5
GUUCCGAUGGCGUAAUGGUAACGCGUCUUCCUCCUAAGGAGAAGACUGCGGGUUCGCGUCCCGUACGGAACG [U7A C29U A57C] | ≤ 0.5
GUUCCGAUGGCGUAAUGGUAACGCGUCUCCCUCCUAAGGAGAAGACUGCGGGUUCGAGUCACGUACGGAACG [U7A C61A] | 0.603
GUUCCGAUGGCGUAAUGGUAACGCGUCUCGCUCCUAAGGAGAAGACUGCGGGUUCGUAUCCCGUACGGAACG [U7A C30G A57U G58A] | ≤ 0.5
GUUCCGAUGACGUAAUGGUAACGCGUCUCCCUCCUAAGGAGAAGACUGCGGGUUCGAGUUCCGUACGGAACG [U7A G10A C60U] | 0.607
GUUCCGAUGGCGUAAUGGUAACGCGUCUCCCUCCUAAGGAGAAGACUGCGGGUUUGAGUCACGUACGGAACG [U7A C55U C61A] | 0.508
GUUCCGAUGGCGUAAUGGUAACGCGUUUCCCUCCUAAGGAGAAGACUGCGGGUUUGAGUCCCGUACGGAACG [U7A C27U C55U] | ≤ 0.5
GUUCCGAUAGCGAAAUGGUAACGCGUCUCCCUCCUAAGGAGAGGACUGCGGGUUCAAGUCCCGUACGGAACG [U7A G9A U13A A43G G56A] | ≤ 0.5
GUUCCGAUCGCGUGAUCGUAACGCGUCUCCCUCCUAAGGAGAAGACUACGGGUUCGAGUCCCGUACGGAACG [U7A G9C A14G G17C G48A] | ≤ 0.5
GUUCCGAUGGCAUAAUGGUAACGCGUAUCCCUCCUAAGGAGAAGACUGCGGGUUCGAGUCCCGUACGGAACG [U7A G12A C27A] | ≤ 0.5
GUUCCGAUGGCGUAAUGGUAACGCGUCUACCUCCUAAGGAGAAGACUGCGGGUUCGAGUCCCGUACGGAACG [U7A C29A] | 0.73
GUUCCGAUGACGUAAUGGUAACGCGUCUCCCUCCUAGGGACUAGAAUGCGGGUUCGAGUCGCGUACGGAACG [U7A G10A A37G G41C A42U C46A C61G] | 0.738
GUUCCGAUGGCGUAAUGGUAACGCGUCUCCCUCAUAAGGAGAAAAUUGCGGGUUCGAGUCCCGUACGGACCG [U7A C34A G44A C46U A70C] | ≤ 0.5
GUUCCGAUGACGUGAUGGUAACGCGUCUCCCUCCUAAGGACUAGAAUGCGGGUUCGAGUCGCGUACGGAACG [U7A G10A A14G G41C A42U C46A C61G] | ≤ 0.5
GUUCCGAUGGCGUAAUGGUAACGCGUCUCCCUCGUAAGGAGAAGACUGCGGGCUCGAGUCCCGUACGGAACG [U7A C34G U53C] | 0.726
GUUCCGAUCGCGUAAUCGUAACGCGUCUCCCUCAUAAGGAGAAAAUUGCGGGUUCGAGUCCCGUACGAAACG [U7A G9C G17C C34A G44A C46U G68A] | ≤ 0.5
GUUCCGAUGGCGUAAUGGUAACGCGUAUCCCUCCUAAGGAGAAGACUGCGGGUUCGAGUCCCGUAUGGAACG [U7A C27A C66U] | ≤ 0.5
